Source: PubChem BioAssay (several laboratories)
GalR3 antagonist – GalR3 antagonists in HEK293 cells, primary screen, cell-based, fluorescence readout; HEK293 GalR3-CNG cAMP membrane potential fluorescence; galR3 body fused to GalR1 C-terminus; inhibition, % at 3 µM; actives 0.44% (n = 360,000);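 active = inhibition above the screen-wide average plus 3 SD, cut at about 13% in these data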;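 also: forskolin and galanin both at EC90 stimulate the cells; cAMP rise reported by CNG channel membrane potential dye signal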
Target sequence (O60755 1-299 limits assumed): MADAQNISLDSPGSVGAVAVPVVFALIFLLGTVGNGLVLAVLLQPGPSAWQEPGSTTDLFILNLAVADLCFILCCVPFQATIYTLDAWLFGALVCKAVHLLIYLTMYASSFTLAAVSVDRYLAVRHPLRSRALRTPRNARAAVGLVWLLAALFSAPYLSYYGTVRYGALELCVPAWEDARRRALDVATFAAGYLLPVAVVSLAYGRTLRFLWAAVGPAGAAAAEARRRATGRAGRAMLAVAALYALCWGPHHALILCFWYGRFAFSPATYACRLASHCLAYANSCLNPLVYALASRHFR
NR2E3 ag-1 – inhibitors of NR2E3-RetCOR corepressor binding, primary screen, NR2E3 agonist project, biochemical, TR-FRET, GST-NR2E3, biotin-RetCOR. Photoreceptor-specific nuclear receptor (Homo sapiens), Q9Y5X4. 1536-well. inhibition of corepressor binding, % at 4.78 µM. actives 0.12% (n = 320,000);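 active = percent inhibition above the cutoff of mean plus 3 SD of all tested compounds, set per screening campaign, cut at about 20% in these data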
Target sequence (Q9Y5X4 whole entry, looked up): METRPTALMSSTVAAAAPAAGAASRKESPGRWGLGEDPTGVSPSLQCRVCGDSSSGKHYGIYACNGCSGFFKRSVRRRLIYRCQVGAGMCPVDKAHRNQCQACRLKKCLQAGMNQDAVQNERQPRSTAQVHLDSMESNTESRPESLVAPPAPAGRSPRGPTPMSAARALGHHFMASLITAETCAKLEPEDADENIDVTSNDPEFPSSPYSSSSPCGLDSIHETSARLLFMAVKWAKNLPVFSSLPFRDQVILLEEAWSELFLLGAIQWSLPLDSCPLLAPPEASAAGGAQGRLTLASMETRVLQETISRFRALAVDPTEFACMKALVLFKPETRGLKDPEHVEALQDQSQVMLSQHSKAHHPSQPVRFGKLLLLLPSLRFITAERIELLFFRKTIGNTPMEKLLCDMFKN
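Material: NR2E3–RetCOR corepressor complex / Incubation: Compound–protein incubation for 5 h at 4 °C / Dosing: compound at 4.8 µM, single dose / Detection: time-resolved FRET / Benchmarks: high control biotin, low control 0.6% DMSO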
PG9 binder – binders of HIV-1 gp120 antibody PG9, primary screen, biochemical, TR-FRET. inhibition, % at 6.7 µM. TR-FRET gp120-PG9 antibody binding. AID 624416, 2012. actives 0.43% (n = 360,000). HIV-1 gp120 / PG9 antibody interaction; in the data active = inhibition above about 8.5%
NR1D1 modulator – modulators of Rev-erb alpha DNA binding, primary screen, biochemical, FITC-DNA, fluorescence polarization, uHTS. activity, % at 10 µM. Nuclear receptor subfamily 1 group D member 1 (Homo sapiens), P20393. AID 1259318, 2017. actives 0.79% (n = 370,000). Rev-erbα–FITC-DNA binding, 90 min;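 active = activity above about 14%, limit read from the data; passing the limit was not always enough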
NR2E3 ag-2 – NR2E3 agonists in two-hybrid cells, primary screen, cell-based, luminescence, CHO-S, Gal4-NCOR/VP16-NR2E3 | Photoreceptor-specific nuclear receptor (Homo sapiens), Q9Y5X4 | luciferase | inhibition of corepressor binding, % at 3.98 µM | actives 0.35% (n = 360,000) | AID 602229, 2012;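 active = inhibition above the mean of all tested compounds plus 3 SD, cut at about 70% in these data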;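 also: higher means lower luciferase signal from less NR2E3 corepressor binding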
Rev-erbA confirm – modulators of Rev-erb alpha DNA binding, confirmation, biochemical, FITC-DNA, fluorescence polarization, single point; 90 min; activation, % at 25 µM; actives 61% (n = 3,000); shares compounds with NR1D1 modulator; AID 1259319, 2017;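 active = activation at or above a set limit, or at least 3 SD above the negative control mean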
RORg counter – modulation of RORgamma DNA binding, dose response, counter-screen for Rev-erb alpha modulator project, biochemical, fluorescence polarization, FITC-DNA | AID 1259320, 2017 | IC50, µM | purified RORgamma protein-FITC-DNA binding | shares compounds with NR1D1 modulator | actives 8% (n = 910);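 active = Compounds whose fitted half-maximal concentration for disrupting protein-DNA binding is below 10 micromolar; the record names Rev-erb in its text, so the target is in doubt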
Each line names hits and unclear results; the compound was inactive in the other large screens (follow-up assays come after a bar, where shown). Most compounds without a hit are left out; they make up all but 1.8% or so of the library.

CCC(=O)O[C@@H]1CC(=O)O[C@H](C)C/C=C/C=C/[C@H](O)[C@H](C)C[C@H](CC=O)[C@H](O[C@@H]2O[C@H](C)[C@@H](O[C@H]3C[C@@](C)(O)[C@@H](OC(=O)CC)[C@H](C)O3)[C@H](N(C)C)[C@H]2O)[C@H]1OC	none (no result: GalR3 antagonist, NR2E3 ag-1, PG9 binder, NR2E3 ag-2)
O=c1[nH]cnc2c1sc1nc(C(F)F)cc(-c3ccccc3)c12	NR1D1 modulator 32 | Rev-erbA confirm 28
CCOC(=O)c1c(NC(=O)CSc2nc3ccccc3c(=O)n2-c2ccc(F)cc2)sc(C(C)=O)c1C	NR1D1 modulator 114 | Rev-erbA confirm 30
CCCc1c(C(=O)N/N=C/c2ccc(C)o2)nnn1-c1nonc1N	none (no result: NR2E3 ag-1)
CCOC(=O)C1=C(c2ccccc2)O/C(=C(\C(=O)OC)C(F)(F)F)S1	NR1D1 modulator 25 | Rev-erbA confirm 18
COc1ccc(/C=C/C(=O)NC(=S)N2CCN(c3ccccc3OC)CC2)cc1	NR1D1 modulator 48 | Rev-erbA confirm 39 | RORg counter inactive
Cc1ccc2[nH]c(=O)c(N3CCOCC3)c(-c3ccccc3)c2c1	NR1D1 modulator 28 | Rev-erbA confirm inactive
COC(=O)c1ccc2nc(NC(=O)C(C)C)sc2c1	none
O=[N+]([O-])c1ccc(Cl)c(CN2CCN(c3ncccn3)CC2)c1	none
COc1ccc(C2NC(=O)NC(C)=C2C(=O)OC2CCCCC2)cc1 (stereo unspecified)	none (no result: NR2E3 ag-1)
COc1cccc(O[C@H]2C=C[C@@H](c3ccccc3)O[C@@H]2CO)c1	none (no result: GalR3 antagonist, NR2E3 ag-1, PG9 binder, NR2E3 ag-2)
CCCNC(=O)c1ccc(N2CCC3(CC2)CC(c2ccccc2)=NO3)c(NC(=O)c2cccc(OC)c2)c1	NR1D1 modulator 20 | Rev-erbA confirm inactive
COc1ccc(-c2cc(-c3ccc(OC)cc3)c(C#N)c(SC)n2)cc1	NR1D1 modulator 108 | Rev-erbA confirm 52 | RORg counter inactive
COc1ccccc1NC(=O)c1oc2ccccc2c1NC(=O)c1cc(OC)c(OC)c(OC)c1	NR1D1 modulator 100 | Rev-erbA confirm 69 | RORg counter inactive
N#CCCN1CCCc2cc(N=Nc3ccc(C(F)(F)F)cc3)ccc21	NR1D1 modulator 18 | Rev-erbA confirm 22
COC(=O)c1ccc(NC(=O)c2ccccc2C(=O)Nc2ccc(C(=O)OC)cc2)cc1	none
CCOC(=O)c1c(C)[nH]c(C(=O)OCC(=O)Nc2cc(Cl)ccc2OC)c1C	none
C[C@H]1[C@@H](c2ccccc2)OC(O)([C@H](Cc2ccccc2)NC(=O)OC(C)(C)C)CN1C (stereo partly specified)	none (no result: GalR3 antagonist, NR2E3 ag-1, PG9 binder, NR2E3 ag-2)
Fc1ccc(-[n+]2nc(Nc3ccccc3)sc2-c2ccc(OCc3ccccc3)cc2)cc1	NR1D1 modulator 156 | Rev-erbA confirm inactive
CCN(C(=O)C1CCCN1S(=O)(=O)c1cccnc1)c1ccccc1 (stereo unspecified)	none (no result: GalR3 antagonist, NR2E3 ag-1, PG9 binder, NR2E3 ag-2)
Cc1c(C2N3CC4(C)CN2CC(C)(C3)C4=O)c2ccccc2n1C (stereo unspecified)	NR1D1 modulator 42 | Rev-erbA confirm 69 | RORg counter inactive
Cc1ccc(-n2c(Cc3cccs3)nnc2SCC(=O)Nc2ccccc2-c2ccccc2)cc1	none (no result: GalR3 antagonist, NR2E3 ag-1, PG9 binder, NR2E3 ag-2)
CCN(CC)C(=O)CC[C@H]1CC[C@]2(CCCN(c3ccccc3)C2)O1	none (no result: GalR3 antagonist, NR2E3 ag-1, PG9 binder, NR2E3 ag-2)
Cc1nc2c(C)cccn2c(=O)c1NC(=O)c1cccc2ccccc12	NR1D1 modulator 28.7 | Rev-erbA confirm inactive
CCN(CC)c1ccc(-c2c(C#N)c(N)nc(OC)c2C#N)cc1	NR1D1 modulator 178 | Rev-erbA confirm 137 | RORg counter inactive
COCC(=O)Nc1c(C(=O)Nc2ccccc2OC)oc2ccccc12	none
C(=NN1CCCCCC1)c1cccc2ccccc12	none (no result: NR2E3 ag-1)
COc1ccc2oc(C(=O)Nc3ccccc3N3CCOCC3)c(C)c2c1	NR1D1 modulator 29 | Rev-erbA confirm inactive
CSc1cc(CS(=O)(=O)c2ccccc2)nc(-c2ccccc2)n1	NR1D1 modulator 20 | Rev-erbA confirm 28
N#Cc1c(-c2cccc(F)c2)cc(-c2ccccc2)nc1Br	PG9 binder 9.1, NR1D1 modulator 58.3 | Rev-erbA confirm 25.3
CCN(CC)CCCNc1ncnc2ccccc12	none
CCC(C)CNC(=O)c1cn(C(C)c2ccccc2)nn1 (stereo unspecified)	none (no result: GalR3 antagonist, NR2E3 ag-1, PG9 binder, NR2E3 ag-2)
Cc1ccc2nc(-c3ccc(NC(=S)NC(=O)CC(C)C)cc3)sc2c1	NR1D1 modulator 21.6 | Rev-erbA confirm inactive
COC(=O)[C@]12C=CCN1[C@@H](c1ccc(C(F)(F)F)cc1)c1c(c3ccccc3n1S(=O)(=O)c1ccc(C)cc1)C2	none (no result: GalR3 antagonist, NR2E3 ag-1, PG9 binder, NR2E3 ag-2)
CCCOC(=O)C(=O)NNc1ccccc1	none
CCn1c(SCC(=O)Nc2ccc(Cl)cc2)nc2nc3c(cc2c1=O)CCCC3	none
O=c1cc(CN(Cc2ccccc2)Cc2ccccc2)c2ccccc2o1	NR1D1 modulator 22 (no result: NR2E3 ag-1) | Rev-erbA confirm inactive
Cc1ccc2nc(-c3ccc(NC(=O)CCS(=O)(=O)c4ccccc4)cc3)sc2c1	NR1D1 modulator 18.7 | Rev-erbA confirm 22.8
COc1ccc(C(=O)Nc2ccnn2C2CCN(Cc3ccn[nH]3)CC2)cc1	none
O=C(Nc1ccc(O)c(-c2nc3ccccc3s2)c1)c1cccs1	PG9 binder 36, NR1D1 modulator 360 | Rev-erbA confirm 703 | RORg counter inactive
O=C1c2ccccc2S(=O)(=O)N1Cc1cccc(S(=O)(=O)N2CCOCC2)c1	none
Cc1ccc(-n2c(SCC(=O)Nc3cc(S(=O)(=O)N4CCOCC4)ccc3Cl)nc3ccccc3c2=O)cc1	none
O=C(CSc1nnnn1-c1ccc2c(c1)OCCO2)c1cccc2c1OCCO2	NR1D1 modulator 107 | Rev-erbA confirm 81 | RORg counter inactive
CCOc1ccc(NC(=O)Nc2ccc3nsnc3c2)cc1	none
O=C(CSc1nnc(-c2cccs2)n1-c1cccc(Cl)c1)c1cccc2c1OCCO2	NR1D1 modulator 79 | Rev-erbA confirm 85 | RORg counter inactive
COc1nc(-c2ccccc2)ccc1-c1noc(-c2cccs2)n1	NR1D1 modulator 59 | Rev-erbA confirm 40 | RORg counter inactive
